Laboratory results taken from ChEMBL document CHEMBL4725388, “Characterization of Aminobenzylphenols as Protein Disulfide Isomerase Inhibitors in Glioblastoma Cell Lines” (J Med Chem, 2020).
Blank lines part the entries; values can stand above or below the molecule they belong to. Activity calls are given as the source filed them. The calls are words filed in the database; no cut-off is given here.

Key:
[1] = target: T1, Protein disulfide-isomerase (Homo sapiens, UniProt P07237); assay: Displacement of PACMA57 from recombinant human wild-type N-terminal His-tagged PDIA1 expressed in Escherichia coli strain BL21(DE3) at 100 uM measured after overnight incubation by gel-based imaging analysis
Target sequence in this assay (P07237 18-508 limits assumed): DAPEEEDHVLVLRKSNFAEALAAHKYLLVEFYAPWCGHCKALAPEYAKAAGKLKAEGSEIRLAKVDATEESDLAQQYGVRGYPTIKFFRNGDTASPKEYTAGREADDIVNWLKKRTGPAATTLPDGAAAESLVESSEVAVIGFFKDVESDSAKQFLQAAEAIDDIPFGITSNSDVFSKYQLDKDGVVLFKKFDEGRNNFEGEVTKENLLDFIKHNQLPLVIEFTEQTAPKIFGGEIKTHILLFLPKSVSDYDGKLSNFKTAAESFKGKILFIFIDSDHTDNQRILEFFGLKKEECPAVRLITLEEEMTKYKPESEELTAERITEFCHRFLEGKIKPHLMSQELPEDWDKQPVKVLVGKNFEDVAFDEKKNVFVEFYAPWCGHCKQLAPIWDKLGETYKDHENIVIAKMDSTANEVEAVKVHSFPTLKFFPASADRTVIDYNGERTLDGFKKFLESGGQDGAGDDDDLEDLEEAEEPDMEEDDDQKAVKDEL

[2] = target: T1, Protein disulfide-isomerase; assay: Binding affinity to recombinant human wild-type N-terminal His-tagged PDIA1 expressed in Escherichia coli strain BL21(DE3) assessed as increase in protein mass at 100 uM measured after 30 mins in presence of GSTO1 and GRP78 by Q-TOF MS analysis relative to control
Method in brief: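 100 μM compound incubated 30 min with a mix of 10 μM PDI, 10 μM GSTO1 and 10 μM GRP78 (GRP78 as non-specific binding control); protein masses read by QTOF MS before/after.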
Target sequence in this assay (P07237 18-508 limits assumed): as above

[3] = target: T1, Protein disulfide-isomerase; assay: Inhibition of recombinant human wild-type N-terminal His-tagged PDIA1 expressed in Escherichia coli strain BL21(DE3) using bovine insulin as substrate preincubated for 1 hr followed by substrate addition
Method in brief: (§1)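 IC50 from dose-response curves; PDI reductase assay for enzyme, MTT in U-87 MG cells for cytotoxicity; mean ± SD of at least three independent experiments.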
Target sequence in this assay (P07237 whole entry): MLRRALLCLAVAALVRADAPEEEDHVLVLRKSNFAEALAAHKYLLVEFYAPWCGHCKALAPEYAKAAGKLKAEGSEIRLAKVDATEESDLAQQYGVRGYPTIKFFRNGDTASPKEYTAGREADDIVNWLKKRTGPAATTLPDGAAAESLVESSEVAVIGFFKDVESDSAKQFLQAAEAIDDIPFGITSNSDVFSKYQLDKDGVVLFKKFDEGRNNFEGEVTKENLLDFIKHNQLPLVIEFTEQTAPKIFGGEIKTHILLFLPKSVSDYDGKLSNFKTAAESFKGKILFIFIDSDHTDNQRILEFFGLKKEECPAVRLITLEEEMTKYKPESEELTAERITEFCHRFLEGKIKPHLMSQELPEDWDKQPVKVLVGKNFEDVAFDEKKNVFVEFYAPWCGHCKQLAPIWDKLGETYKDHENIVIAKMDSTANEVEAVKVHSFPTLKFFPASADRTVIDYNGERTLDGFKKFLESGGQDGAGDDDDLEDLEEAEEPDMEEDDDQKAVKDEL

[4] = target: T1, Protein disulfide-isomerase; assay: Binding affinity to recombinant human wild-type N-terminal His-tagged PDIA1 expressed in Escherichia coli strain BL21(DE3) assessed as change in melting temperature at 100 uM by ROX dye based thermal shift assay
Target sequence in this assay (P07237 18-508 limits assumed): as the sequence (P07237 18-508 limits assumed) above

[5] = target: T1, Protein disulfide-isomerase; assay: Inhibition of recombinant human wild-type N-terminal His-tagged PDIA1 expressed in Escherichia coli strain BL21(DE3) assessed as ratio of Kinact to Ki using bovine insulin as substrate preincubated for 5 to 60 mins followed by substrate addition; settings: time min 5-60
Method in brief: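 Activity measured in PDI reductase assay (insulin substrate, absorbance followed over time) at several inhibitor concentrations and preincubation times of 5 to 60 minutes; kinact/KI derived from concentration- and time-dependent inhibition curves.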
Target sequence in this assay (P07237 18-508 limits assumed): as above

[6] = target: T1, Protein disulfide-isomerase; assay: Inhibition of recombinant human wild-type N-terminal His-tagged PDIA1 expressed in Escherichia coli strain BL21(DE3) at 10 uM using bovine insulin as substrate preincubated for 1 hr followed by substrate addition in presence of N-acetyl cysteine
Method in brief: (§2)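 Compound incubated with N-acetyl cysteine before addition to the PDI reductase assay with PDIA1, at a final compound concentration of 10 μM.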
Target sequence in this assay (P07237 18-508 limits assumed): as above

[7] = target: T1, Protein disulfide-isomerase; assay: Inhibition of recombinant human wild-type N-terminal His-tagged PDIA1 expressed in Escherichia coli strain BL21(DE3) at 10 uM using bovine insulin as substrate preincubated for 1 hr followed by substrate addition in presence of glutathione
Method in brief: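 Glutathione added to the PDI reaction buffer before 10 μM compound; screening done with 5 mM GSH, reductase assay DTT at 500 μM.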
Target sequence in this assay (P07237 18-508 limits assumed): as above

[8] = target: T1, Protein disulfide-isomerase; assay: Inhibition of recombinant human wild-type N-terminal His-tagged PDIA1 expressed in Escherichia coli strain BL21(DE3) at 10 uM using bovine insulin as substrate preincubated for 1 hr followed by substrate addition in absence of glutathione
[9] = system: U-87 MG; assay: Cytotoxicity against human U-87 MG cells assessed as growth inhibition measured after 72 hrs by MTT assay; type: functional, cell-based, U-87MG ATCC; method in brief: as §1
[10] = system: U-87 MG; assay: Cytotoxicity against human U-87 MG cells assessed as growth inhibition at 30 uM measured after 72 hrs by MTT assay relative to control; type: functional, U-87MG ATCC; settings: read-out: GI
Method in brief: (§3)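 Single-concentration screen: percent inhibition of cell growth at 30 μM in U-87 MG and MIA PaCa-2 cells by MTT.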

[11] = species: Homo sapiens; assay: Binding affinity to recombinant human wild-type N-terminal His-tagged PDIA1 C53S mutant expressed in Escherichia coli strain BL21(DE3) assessed as adduct formation at 100 uM measured after 30 mins in presence of DTT by Q-TOF MS analysis
[12] = target: T1, Protein disulfide-isomerase; assay: Inhibition of recombinant human wild-type N-terminal His-tagged PDIA1 expressed in Escherichia coli strain BL21(DE3) at 1.1 to 90 uM using bovine insulin as substrate preincubated for 1 hr followed by substrate addition in presence of glutathione; settings: dose microM 1.1-90, time 1.0 hrs
[13] = target: T1, Protein disulfide-isomerase; assay: Binding affinity to recombinant human wild-type N-terminal His-tagged PDIA1 expressed in Escherichia coli strain BL21(DE3) assessed as adduct formation at 100 uM measured after 30 mins in presence of DTT by Q-TOF MS analysis
Method in brief: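 Recombinant PDI at 10 μM incubated 30 min with 100 μM compound and 100 μM DTT before injection; adducts detected by quadrupole time-of-flight mass spectrometry.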

[14] = system: U-87 MG; assay: Inhibition of colony formation in BSO-treated human U-87 MG cells at 0.3 to 30 uM measured after 10 to 14 days by crystal violet staining based assay; type: functional, cell-based; settings: U-87MG ATCC, dose microM 0.3-30, time day 10-14
Method in brief: (§4)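 U-87 MG cells pretreated with BSO for 24 hours before compound addition; read-out by colony formation assay.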

[15] = target: T1, Protein disulfide-isomerase; assay: Irreversible inhibition of recombinant human wild-type N-terminal His-tagged PDIA1 expressed in Escherichia coli strain BL21(DE3) at 400 uM using bovine insulin as substrate preincubated for 30 mins followed by 100-fold dilution substrate addition further incubated for 1 hr and subsequent substrate addition; settings: time 1.5 hrs
[16] = system: Protein disulfide-isomerase (Homo sapiens), P07237 [H256A]; assay: Inhibition of recombinant human wild-type N-terminal His-tagged PDIA1 H256A mutant expressed in Escherichia coli strain BL21(DE3) using bovine insulin as substrate preincubated for 1 hr followed by substrate addition
Sequence of Protein disulfide-isomerase (Homo sapiens), P07237 [H256A] (P07237 whole entry H256A): as the sequence (P07237 whole entry) above, with H256A counted along it

[17] = target: T1, Protein disulfide-isomerase; assay: Inhibition of recombinant human wild-type N-terminal His-tagged PDIA1 expressed in Escherichia coli strain BL21(DE3) at 10 uM using bovine insulin as substrate […]; method in brief: as §2
[18] = system: MIA PaCa-2; assay: Cytotoxicity against human MIA PaCa-2 cells assessed as growth inhibition at 30 uM measured after 72 hrs by MTT assay relative to control; type: functional; settings: read-out: GI; method in brief: as §3
[19] = system: U-87 MG; assay: Inhibition of colony formation in BSO-treated human U-87 MG cells at 0.3 to 3 uM measured after 10 to 14 days by crystal violet staining based assay; type: functional, cell-based; settings: U-87MG ATCC, dose microM 0.3-3, time day 10-14; method in brief: as §4
[20] = target: T1, Protein disulfide-isomerase; assay: Displacement of ANS from recombinant human wild-type N-terminal His-tagged PDIA1 expressed in Escherichia coli strain BL21(DE3) at 100 uM measured after 1 hr by fluorescence assay
[21] = target: T1, Protein disulfide-isomerase; assay: Inhibition of recombinant human wild-type N-terminal His-tagged PDIA1 expressed in Escherichia coli strain BL21(DE3) at 40 uM using bovine insulin as substrate preincubated for 1 hr followed by substrate addition relative to control
[22] = Drug uptake in human A 172 cell nucleus at 10 uM measured after 24 hrs by PDI antibody/DAPI staining based confocal microscopic analysis; type: ADME, subcellular; settings: a 172, 24 h
[23] = target: T1, Protein disulfide-isomerase; assay: Binding affinity to recombinant human wild-type N-terminal His-tagged PDIA1 expressed in Escherichia coli strain BL21(DE3) at 20 uM measured after 24 hrs in presence of BSA by SDS PAGE analysis
[24] = target: T1, Protein disulfide-isomerase; assay: Inhibition of recombinant human wild-type N-terminal His-tagged PDIA1 expressed in Escherichia coli strain BL21(DE3) at 10 to 40 uM using bovine insulin as substrate preincubated for 1 hr followed by substrate addition; settings: dose microM 10-40, time 1.0 hrs
[25] = target: T2, Albumin (Bos taurus, UniProt P02769); assay: Binding affinity to fetal bovine serum albumin at 20 uM measured after overnight incubation in presence of cell free DMEM medium by gel based assay; type: ADME; settings: cattle
T2 sequence (P02769 whole entry): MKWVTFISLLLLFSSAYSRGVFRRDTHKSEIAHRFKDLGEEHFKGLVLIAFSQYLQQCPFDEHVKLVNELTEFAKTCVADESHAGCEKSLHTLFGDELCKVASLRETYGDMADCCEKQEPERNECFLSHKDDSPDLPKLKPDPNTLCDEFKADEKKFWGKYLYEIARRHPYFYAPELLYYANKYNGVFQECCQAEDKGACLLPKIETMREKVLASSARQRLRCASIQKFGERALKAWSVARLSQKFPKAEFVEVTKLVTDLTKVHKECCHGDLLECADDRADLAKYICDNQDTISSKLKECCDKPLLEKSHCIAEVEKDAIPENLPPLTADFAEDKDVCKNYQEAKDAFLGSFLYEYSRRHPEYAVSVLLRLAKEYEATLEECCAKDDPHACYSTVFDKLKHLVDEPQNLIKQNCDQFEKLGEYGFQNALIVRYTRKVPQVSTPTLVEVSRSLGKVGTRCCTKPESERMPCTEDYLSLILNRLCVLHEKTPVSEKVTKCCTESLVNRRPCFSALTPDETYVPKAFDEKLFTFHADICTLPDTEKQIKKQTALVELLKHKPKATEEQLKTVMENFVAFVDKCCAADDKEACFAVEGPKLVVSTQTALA

[26] = target: T1, Protein disulfide-isomerase; assay: Binding affinity to PDIA1 in human U-87 MG cells at 40 uM measured after 24 hrs in presence of fetal bovine serum by Western blot analysis; type: cell-based
[27] = Drug uptake in human A 172 cell endoplasmic reticulum at 10 uM measured after 24 hrs by PDI antibody/DAPI staining based confocal microscopic analysis; type: ADME, subcellular; settings: a 172, 24 h
[28] = Drug uptake in human A 172 cell cytoplasm at 10 uM measured after 24 hrs by PDI antibody/DAPI staining based confocal microscopic analysis; type: ADME, subcellular; settings: a 172, 24 h
[29] = target: T1, Protein disulfide-isomerase; assay: Binding affinity to PDIA1 in human U-87 MG cells at 10 uM measured after 24 hrs in absence of fetal bovine serum by coomassie staining GFP channel based assay; type: cell-based
[30] = target: T2, Albumin; assay: Binding affinity to fetal bovine serum albumin at 40 uM measured after 24 hrs in presence of human U-87 MG cells by Western blot analysis; type: ADME, cell-free; settings: cattle

inhibition [1]: inactive
Activity [2]: inactive
IC50 [3]: > 30 µM
Structure (SMILES): Oc1cc2c(cc1C(c1ccc(F)cc1)N1CCCCC1)CCC2 (configuration not stated)

ΔTm [4]: 0.18 °C
Ratio [5]: 2 10^2/M/s
inhibition [6]: inactive
inhibition [7]: inactive
Structure (SMILES): C#CC(=O)N(c1ccc(OC)cc1OC)C(C(=O)NCC(=O)OCC)c1cccs1 (configuration not stated)

inhibition [8]: 88%
inhibition [7]: 64%
Structure (SMILES): CN(C)c1ccc(C(Nc2ncccn2)c2cc3c(cc2O)OCO3)cc1 (configuration not stated)

IC50 [3]: 0.69 µM
Structure (SMILES): Oc1c(C(c2ccc(F)cc2)N2CCCCC2)ccc2cccnc12 (configuration not stated)
IC50 [9]: 37 µM
inhibition of growth at 30 µM [10]: 54%

Activity [11]: Active
inhibition [12]: Active
Activity [13]: Active
Structure (SMILES): Oc1c(C(c2ccc(F)cc2)N2CCN(C(c3ccc(F)cc3)c3ccc4cncnc4c3O)CC2)ccc2cncnc12 (configuration not stated)
inhibition [14]: Active

inhibition [15]: Active
inhibition [1]: Active
ΔTm [4]: -0.36 °C
inhibition [16]: Active
Ratio [5]: 2.6 10^3/M/s
inhibition [17]: Active
IC50 [3]: 0.3 µM
inhibition [6]: inactive
inhibition [7]: inactive
inhibition [20]: inactive
inhibition [21]: 50%
Structure (SMILES): COc1ccc(C(c2cc3c(cc2O)OCO3)N2CCOCC2)cc1OC (configuration not stated)
IC50 [9]: 18.3 µM
inhibition of growth at 30 µM [10]: > 40%
inhibition of growth at 30 µM [18]: > 40%
inhibition [19]: Active

Drug uptake [22]: Active
Activity [23]: Active
inhibition [24]: inactive
Activity [25]: Active
Activity [26]: inactive
Drug uptake [27]: Active
Drug uptake [28]: Active
Activity [29]: inactive
Activity [30]: Active
Structure (SMILES): CC1=CC(C)=[N+]2C1=C(c1ccc(NC(=O)c3ccc(C(c4cc5c(cc4O)OCO5)N4CCCCC4)cc3)cc1)c1c(C)cc(C)n1[B-]2(F)F (configuration not stated)

IC50 [3]: 0.18 µM
Structure (SMILES): COc1cc(C(c2cc3c(cc2O)OCO3)N2CCCC2)cc(OC)c1OC (configuration not stated)
IC50 [9]: 24.2 µM
